Tests used:
[1] = system: MDA-MB-231; assay: Cytotoxicity against human MDA-MB-231 cells; type: functional
[2] = system: MDA-MB-435; assay: Cytotoxicity against human MDA-MB-435 cells; type: functional
[3] = system: M14; assay: Cytotoxicity against human M14 cells; type: functional
[4] = system: EKVX; assay: Cytotoxicity against human EKVX cells; type: functional
[5] = system: HL-60; assay: Cytotoxicity against human HL60 cells; type: functional
[6] = system: LOX IMVI; assay: Cytotoxicity against human LOXIMVI cells; type: functional
[7] = system: T47D; assay: Cytotoxicity against human T47D cells; type: functional
[8] = system: SNB-19; assay: Cytotoxicity against human SNB19 cells; type: functional
[9] = system: U-251; assay: Cytotoxicity against human U251 cells; type: functional
[10] = system: A498; assay: Cytotoxicity against human A498 cells; type: functional
[11] = system: TK-10; assay: Cytotoxicity against human TK10 cells; type: functional
[12] = system: Saccharomyces cerevisiae; assay: Growth inhibition of wild type Saccharomyces cerevisiae BY4741 at 20 ug/disc after 24 to 48 hrs by agar diffusion assay; type: functional; details: read-out: DIZ
Summary of the method: (§1)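 S. cerevisiae deletion mutants or wild type grown on YPD, seeded into liquid agar medium at an optical density of 0.1. 6 mm paper discs soaked with methanolic compound solution were placed on the plates and incubated at 30 °C. Growth was checked after 1 and 2 days, and the inhibition zone diameter was recorded in mm.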

[13] = system: Saccharomyces cerevisiae; assay: Growth inhibition of GSH2-deficient Saccharomyces cerevisiae YOL049W mutant at 20 ug/disc after 24 to 48 hrs by agar diffusion assay; type: functional; details: read-out: DIZ; summary of the method: as §1
[14] = system: OVCAR-5; assay: Cytotoxicity against human OVCAR5 cells; type: functional
[15] = system: SW-620; assay: Cytotoxicity against human SW620 cells; type: functional
[16] = system: NCI-H23; assay: Cytotoxicity against human NCI-H23 cells; type: functional
[17] = system: DU-145; assay: Cytotoxicity against human DU145 cells; type: functional
[18] = system: SNB-75; assay: Cytotoxicity against human SNB75 cells; type: functional
[19] = system: SK-MEL-5; assay: Cytotoxicity against human SK-MEL-5 cells; type: functional
[20] = system: MCF7; assay: Cytotoxicity against human MCF7 cells after 24 hrs by MTT assay; type: functional, cell-based; details: MCF7, 24 h
Summary of the method: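 MTT assay. Cells were seeded at 50,000 cells/mL in medium with 10% fetal calf serum and grown for two days at 37 °C, 10% CO2. Serial dilutions of compound were then added for 24 h. MTT was added (final 0.5 mg/mL) for 2 h, and the formazan was pelleted, washed, dissolved in isopropanol with 0.4% HCl and read at 590 nm. IC50 is the concentration giving 50% of untreated-control absorbance, taken from dose-response curves; mean of two parallel experiments.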

Work on CC1=C([Se]CC(OC(=O)[C@@H](CSSC(C)(C)C)NC(=O)C(C)(C)C)C(=O)NCCCCCC(=O)OCc2ccccc2)C(=O)c2ccccc2C1=O (some centres undefined) yielded a GI50 [1] of 1.91 µM, an LC50 [1] of 9.33 µM and a TGI ([1]; read-out: pTGI (converted)) of 4.27 µM. For the same molecule, the GI50 [2] was 2.29 µM, the LC50 [2] was 25.1 µM and the TGI ([2]; read-out: pTGI (converted)) was 5.5 µM. The GI50 [3] was 2.04 µM, the LC50 [3] was 7.94 µM and the TGI ([3]; read-out: pTGI (converted)) was 4.07 µM. For the same molecule, the GI50 [4] was 2.24 µM, the LC50 [4] was greater than 100 µM and the TGI ([4]; read-out: pTGI (converted)) was 5.37 µM. It also gave a GI50 [5] of 2.51 µM, an LC50 [5] greater than 100 µM and a TGI ([5]; read-out: pTGI (converted)) of 6.03 µM. For the same molecule, the GI50 [6] was 2.57 µM, the LC50 [6] was 42.7 µM and the TGI ([6]; read-out: pTGI (converted)) was 7.59 µM. The GI50 [7] was 2.19 µM, the LC50 [7] was greater than 100 µM and the TGI ([7]; read-out: pTGI (converted)) was 6.46 µM. The GI50 [8] was 1.1 µM, the LC50 [8] was 6.03 µM and the TGI ([8]; read-out: pTGI (converted)) was 2.57 µM. For the same molecule, the GI50 [9] was 1.26 µM, the LC50 [9] was 6.31 µM and the TGI ([9]; read-out: pTGI (converted)) was 2.82 µM. For the same molecule, the GI50 [10] was 1.62 µM, the LC50 (50% lethal concentration) [10] was 56.2 µM and the TGI ([10]; read-out: pTGI (converted)) was 4.79 µM. For the same molecule, the GI50 [11] was 2.4 µM, the LC50 [11] was 8.13 µM and the TGI ([11]; read-out: pTGI (converted)) was 4.47 µM. The zone of inhibition at 20 µg/disc [12] was 0 mm, the zone of inhibition at 20 µg/disc [13] was 0 mm and the GI50 [14] was 2.57 µM. It also gave an LC50 [14] of 17.4 µM, a TGI ([14]; read-out: pTGI (converted)) of 5.5 µM and a GI50 [15] of 2.29 µM. For the same molecule, the LC50 [15] was 15.8 µM, the TGI ([15]; read-out: pTGI (converted)) was 5.25 µM and the GI50 [16] was 2.4 µM. For the same molecule, the LC50 [16] was greater than 100 µM, the TGI ([16]; read-out: pTGI (converted)) was 7.08 µM and the GI50 [17] was 2.14 µM. For the same molecule, the LC50 [17] was 9.55 µM, the TGI ([17]; read-out: pTGI (converted)) was 4.47 µM and the GI50 [18] was 1.38 µM. For the same molecule, the LC50 [18] was 5.13 µM, the TGI ([18]; read-out: pTGI (converted)) was 2.69 µM and the GI50 [19] was 1.91 µM. It also gave an LC50 [19] of 5.89 µM, a TGI ([19]; read-out: pTGI (converted)) of 3.31 µM and an IC50 [20] of 8 µM.

— ChEMBL document CHEMBL2177069, “Novel peptidomimetic compounds containing redox active chalcogens and quinones as potential anticancer agents” (Eur J Med Chem, 2012)
